Reference: ChEMBL document CHEMBL4265984, “Improved potency and reduced toxicity of the antifungal peptoid AEC5 through submonomer modification” (Bioorg Med Chem Lett, 2018)
In brackets after ≈: the same amount, converted by molar mass.

How the values were obtained:
[1] = Selectivity index, ratio of HC10 for human RBC to MIC>90 for Cryptococcus neoformans H99S serotype A; type: toxicity; conditions: red blood cells, read-out: Selectivity Index
[2] = Selectivity index, ratio of TD50 for mouse NIH/3T3 cells to MIC>90 for Cryptococcus neoformans H99S serotype A; type: toxicity; conditions: read-out: Selectivity Index
Cryptococcus neoformans = assay: Antifungal activity against Cryptococcus neoformans H99S serotype A after 72 hrs by presto blue dye based CLSI method; type: functional, Cryptococcus neoformans var. grubii H99S
[3] = Selectivity index, ratio of TD50 for human HepG2 cells to MIC>90 for Cryptococcus neoformans H99S serotype A; type: toxicity; conditions: read-out: Selectivity Index
[4] = Hemolytic activity in human RBC at 100 ug/ml after 1 hr relative to control; type: ADME, cell-based, Erythrocyte; conditions: red blood cells (erythrocytes), read-out: Activity
Erythrocyte = assay: Hemolytic activity in human RBC after 1 hr; type: ADME, cell-based
Method in brief: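 Hemolysis of human red blood cells is reported as HC10, the concentration giving 10% hemolysis, in µg/mL.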

[5] = Cytotoxicity against mouse NIH/3T3 cells after 72 hrs by MTT assay; type: cell-based, NIH3T3; conditions: read-out: TD50
[6] = Cytotoxicity against human HepG2 cells after 72 hrs by MTT assay; type: cell-based; conditions: read-out: TD50

| SMILES | selectivity ratio [1] | selectivity ratio [2] | MIC90 (Cryptococcus neoformans) | selectivity ratio [3] | hemolysis at 1 h, 100 ug/ml [4] | HC10 (Erythrocyte) | CC50 at 72 h [5] | CC50 at 72 h [6] |
| --- | --- | --- | --- | --- | --- | --- | --- | --- |
| CCCCCCCCCCCCCNCC(=O)N(CCCCN)CC(=O)N(CC(N)=O)Cc1ccco1 | 9 | 8 | 6.3 µg/mL (≈ 12.1 µM) | 9 | 30.4% | 56.6 µg/mL | 48.6 µg/mL (≈ 93.1 µM) | 56.2 µg/mL (≈ 108 µM) |
| CCCCCCCCCCCCCNCC(=O)N(CCN)CC(=O)N(CC(N)=O)Cc1cccs1 | – | – | 6.25 µg/mL (≈ 12.3 µM) | 6 | – | – | – | 40.5 µg/mL (≈ 79.4 µM) |
| CCCCCCCCCCCCCNCC(=O)N(CCCCN)CC(=O)N(CC(N)=O)Cc1ncc[nH]1 | – | – | 25 µg/mL (≈ 47.9 µM) | 6 | – | – | – | 147 µg/mL (≈ 282 µM) |
| CC(C)=CCC/C(C)=C/CC/C(C)=C/CNCC(=O)N(CCCCN)CC(=O)N(CCCn1ccnc1)CC(N)=O | – | – | 100 µg/mL (≈ 175 µM) | – | – | – | – | – |
| CCCCCCCCCCCCCCCCNCC(=O)N(CCCCN)CC(=O)N(CC(N)=O)Cc1ccco1 | – | – | 3.13 µg/mL (≈ 5.55 µM) | 13 | – | – | – | 40.4 µg/mL (≈ 71.7 µM) |
| CCCCCCCCCCCCCNCC(=O)N(CCCCN)CC(=O)N(CC(N)=O)Cc1ccccc1 | – | – | 3.13 µg/mL (≈ 5.89 µM) | 17 | – | – | – | 52.2 µg/mL (≈ 98.2 µM) |
| CCCCCCCCCCCCCNCC(=O)N(CCCNC(=N)N)CC(=O)N(CC(N)=O)Cc1cccs1 | – | – | 12.5 µg/mL (≈ 22.1 µM) | 3 | – | – | – | 40.8 µg/mL (≈ 72.1 µM) |
| CCCCCCCCCCCCCNCC(=O)N(CCCCN)CC(=O)N(CC(N)=O)CC1CCCO1 (centres undefined) | – | – | 12.5 µg/mL (≈ 23.8 µM) | 14 | – | – | – | 170 µg/mL (≈ 324 µM) |
| CCCCCCCCNCC(=O)N(CCCCN)CC(=O)N(CC(N)=O)Cc1ccco1 | – | – | > 800 µg/mL | – | – | – | – | – |
| CCCCCCCCCCCCCNCC(=O)N(CCCCN)CC(=O)N(CCc1c[nH]c2ccccc12)CC(N)=O | – | – | 3.13 µg/mL (≈ 5.35 µM) | 14 | – | – | – | 42.7 µg/mL (≈ 73 µM) |
| CNCC(=O)N(CCCCN)CC(=O)N(CC(N)=O)Cc1ccco1 | – | – | > 400 µg/mL | – | – | – | – | > 800 µg/mL |
| CCCCCCCCCCCCCNCC(=O)N(CCCC[N+](C)(C)C)CC(=O)N(CC(N)=O)Cc1cccs1 | – | – | 3.13 µg/mL | – | 46% | 42.6 µg/mL | 115 µg/mL | 91.2 µg/mL |
| CC(C)=CCC/C(C)=C/CNCC(=O)N(CCCCN)CC(=O)N(CC(N)=O)Cc1ccco1 | – | – | 400 µg/mL (≈ 841 µM) | – | – | – | – | – |
| CC(C)=CCC/C(C)=C/CC/C(C)=C/CNCC(=O)N(CCCCN)CC(=O)N(CCc1c[nH]c2ccccc12)CC(N)=O | – | – | 100 µg/mL (≈ 165 µM) | – | – | – | – | – |
| CCCCCCCCCCCCCNCC(=O)N(CCCCN)CC(=O)N(C)CC(N)=O | – | – | 50 µg/mL (≈ 110 µM) | 1 | – | – | – | 54.3 µg/mL (≈ 119 µM) |
| CCCCCCCCCCCCCNCC(=O)N(CCCCCCN)CC(=O)N(CC(N)=O)Cc1cccs1 | – | – | 3.13 µg/mL (≈ 5.53 µM) | 18 | – | – | – | 56.2 µg/mL (≈ 99.3 µM) |
| CCCCCCCCCCCCCNCC(=O)N(CCCN)CC(=O)N(CC(N)=O)Cc1cccs1 | – | – | 3.13 µg/mL (≈ 5.98 µM) | 15 | – | – | – | 47.3 µg/mL (≈ 90.3 µM) |
| CCCCCCCCCCCCCNCC(=O)N(CCCCN)CC(=O)N(CC(N)=O)Cc1cccs1 | 12 | 21 | 3.13 µg/mL (≈ 5.82 µM) | 25 | 48.6% | 37.2 µg/mL | 65.9 µg/mL (≈ 123 µM) | 79.3 µg/mL (≈ 147 µM) |
| CC(C)=CCC/C(C)=C/CC/C(C)=C/CNCC(=O)N(CCCCN)CC(=O)N(CC(N)=O)Cc1cccs1 | – | – | 400 µg/mL (≈ 715 µM) | – | – | – | – | – |
| CCCCCCCCCCNCC(=O)N(CCCCN)CC(=O)N(CC(N)=O)Cc1ccco1 | – | – | 400 µg/mL (≈ 834 µM) | – | – | – | – | – |
| CCCCCCCCCCCCCNCC(=O)N(CCCCN)CC(=O)N(CC(N)=O)Cc1ccncc1 | – | – | 25 µg/mL (≈ 46.9 µM) | 4 | – | – | – | 104 µg/mL (≈ 195 µM) |
| CC(C)=CCC/C(C)=C/CC/C(C)=C/CNCC(=O)N(CCCCN)CC(=O)N(CC(N)=O)Cc1ccco1 | – | – | 100 µg/mL (≈ 184 µM) | 8 | – | – | – | 800 µg/mL (≈ 1470 µM) |
| CCCCCCCCCCCCCNCC(=O)N(CCCCN)CC(=O)N(CCCn1ccnc1)CC(N)=O | – | – | 50 µg/mL (≈ 90.9 µM) | 5 | – | – | – | 228 µg/mL (≈ 415 µM) |
| CCCCCCCCCCCCCNCC(=O)N(C)CC(=O)N(CC(N)=O)Cc1ccco1 | – | – | 12.5 µg/mL (≈ 26.9 µM) | 2 | – | – | – | 21.1 µg/mL (≈ 45.4 µM) |
| CCCCCCCCCCCCCNCC(=O)N(CCCCO)CC(=O)N(CC(N)=O)Cc1cccs1 | – | – | 12.5 µg/mL (≈ 23.2 µM) | 3 | – | – | – | 31 µg/mL (≈ 57.5 µM) |
